Reference: ChEMBL document CHEMBL1649165, “Activity profile in vitro of micafungin against Spanish clinical isolates of common and emerging species of yeasts and molds” (2009)
In brackets after ≈: the same amount, converted by molar mass.

What was measured:
Type in all cases: functional
[1] = tested on: Candida parapsilosis; assay: Antimicrobial activity against Candida parapsilosis by broth microdilution method; details: Lodderomyces parapsilosis
Method in brief: (§1)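 Clinical isolates from human patients, tested by broth microdilution using the AFST-EUCAST reference procedure for fermentative yeasts. The MIC was read per that reference method.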

[2] = tested on: Candida tropicalis; assay: Antimicrobial activity against Candida tropicalis by broth microdilution method; method in brief: as §1
[3] = tested on: Nakaseomyces glabratus; assay: Antimicrobial activity against Candida glabrata by broth microdilution method; method in brief: as §1
[4] = tested on: Meyerozyma guilliermondii; assay: Antimicrobial activity against Candida guilliermondii by broth microdilution method; method in brief: as §1
[5] = tested on: Diutina rugosa; assay: Antimicrobial activity against Candida rugosa by broth microdilution method; method in brief: as §1
[6] = tested on: Debaryomyces hansenii; assay: Antimicrobial activity against Candida famata by broth microdilution method; method in brief: as §1
[7] = tested on: Wickerhamomyces anomalus; assay: Antimicrobial activity against Candida pelliculosa by broth microdilution method; details: Hansenula anomala; method in brief: as §1
[8] = tested on: Candida metapsilosis; assay: Antimicrobial activity against Candida metapsilosis by broth microdilution method; details: Lodderomyces metapsilosis; method in brief: as §1
[9] = tested on: Candida orthopsilosis; assay: Antimicrobial activity against Candida orthopsilosis by broth microdilution method; details: Lodderomyces orthopsilosis; method in brief: as §1
[10] = tested on: Kazachstania pintolopesii; assay: Antimicrobial activity against Candida pintolopesii by broth microdilution method; details: Arxiozyma pintolopesii; method in brief: as §1
[11] = tested on: Yarrowia lipolytica; assay: Antimicrobial activity against Yarrowia lipolytica by broth microdilution method
[12] = tested on: Rhodotorula mucilaginosa; assay: Antimicrobial activity against Rhodotorula mucilaginosa by broth microdilution method
Method in brief: (§2)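 Nonfermentative yeast clinical isolates (Rhodotorula, Trichosporon) tested by broth microdilution. The EUCAST yeast recommendations were followed strictly, with one minor modification to improve growth. MIC was read as the endpoint.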

[13] = tested on: Trichosporon inkin; assay: Antimicrobial activity against Trichosporon inkin by broth microdilution method; method in brief: as §2
[14] = tested on: Trichosporon dermatis; assay: Antimicrobial activity against Trichosporon dermatis by broth microdilution method; details: Cutaneotrichosporon dermatis; method in brief: as §2
[15] = tested on: Trichosporon jirovecii; assay: Antimicrobial activity against Trichosporon jirovecii by broth microdilution method; details: Cutaneotrichosporon jirovecii; method in brief: as §2
[16] = tested on: Ustilago; assay: Antimicrobial activity against Ustilago spp by broth microdilution method
[17] = tested on: Rhodotorula glutinis; assay: Antimicrobial activity against Rhodotorula glutinis by broth microdilution method; method in brief: as §2
[18] = tested on: Trichosporon domesticum; assay: Antimicrobial activity against Trichosporon mycotoxinivorans by broth microdilution method; details: Apiotrichum domesticum
Method in brief: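 Spanish human clinical isolates were tested as nonfermentative yeasts by broth microdilution. The method strictly followed the EUCAST recommendations, with a minor modification to improve growth, and the read-out was the MIC.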

[19] = tested on: Trichosporon; assay: Antimicrobial activity against Trichosporon spp. by broth microdilution method; method in brief: as §2
[20] = tested on: Aspergillus fumigatus; assay: Antimicrobial activity against Aspergillus fumigatus by broth microdilution method
Method in brief: (§3)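 Clinical mould isolates, tested by broth microdilution using the AFST-EUCAST reference method for filamentous fungi. For echinocandins, the endpoint was the minimum effective concentration: the lowest drug concentration giving aberrant hyphal growth, read with an inverted microscope.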

[21] = tested on: Aspergillus terreus; assay: Antimicrobial activity against Aspergillus terreus by broth microdilution method; method in brief: as §3
[22] = tested on: Aspergillus flavus; assay: Antimicrobial activity against Aspergillus flavus by broth microdilution method; method in brief: as §3
[23] = tested on: Aspergillus nidulans; assay: Antimicrobial activity against Aspergillus nidulans by broth microdilution method; method in brief: as §3
[24] = tested on: Aspergillus ustus; assay: Antimicrobial activity against Aspergillus ustus by broth microdilution method; method in brief: as §3
[25] = tested on: Aspergillus; assay: Antimicrobial activity against Aspergillus spp. by broth microdilution method; method in brief: as §3
[26] = tested on: Penicillium; assay: Antimicrobial activity against Penicillium spp. by broth microdilution method
Method in brief: (§4)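 Filamentous fungus clinical isolates tested by the AFST-EUCAST reference broth microdilution method for moulds. For echinocandins, the endpoint was the minimum effective concentration: the lowest drug concentration giving aberrant hyphal growth, read with an inverted microscope.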

[27] = tested on: Fusarium proliferatum; assay: Antimicrobial activity against Fusarium proliferatum by broth microdilution method; method in brief: as §3
[28] = tested on: Fusarium verticillioides; assay: Antimicrobial activity against Fusarium verticillioides by broth microdilution method; method in brief: as §4
[29] = tested on: Paecilomyces variotii; assay: Antimicrobial activity against Paecilomyces variotii by broth microdilution method; method in brief: as §4
[30] = tested on: Acremonium sp.; assay: Antimicrobial activity against Acremonium sp.by broth microdilution method; method in brief: as §3
[31] = tested on: Trichoderma; assay: Antimicrobial activity against Trichoderma spp. by broth microdilution method; method in brief: as §4
[32] = Antimicrobial activity against Hormographiella aspergillata by broth microdilution method; details: Coprinopsis cinerea; method in brief: as §4
[33] = tested on: Fusarium equiseti; assay: Antimicrobial activity against Fusarium equiseti by broth microdilution method; method in brief: as §3
[34] = tested on: Coprinellus domesticus; assay: Antimicrobial activity against Hormographiella verticillata by broth microdilution method; method in brief: as §4
[35] = tested on: Alternaria alternata; assay: Antimicrobial activity against Alternaria alternata by broth microdilution method; method in brief: as §3
[36] = tested on: Exophiala dermatitidis; assay: Antimicrobial activity against Exophiala dermatitidis by broth microdilution method
[37] = tested on: Hortaea werneckii; assay: Antimicrobial activity against Hortaea werneckii by broth microdilution method
[38] = tested on: Cladosporium; assay: Antimicrobial activity against Cladosporium spp. by broth microdilution method; method in brief: as §3
[39] = tested on: Cladophialophora bantiana; assay: Antimicrobial activity against Cladophialophora bantiana by broth microdilution method; method in brief: as §3
[40] = tested on: Rhizopus arrhizus; assay: Antimicrobial activity against Rhizopus oryzae by broth microdilution method; method in brief: as §4
[41] = tested on: Mucor; assay: Antimicrobial activity against Mucor spp.by broth microdilution method; method in brief: as §4
[42] = tested on: Cunninghamella bertholletiae; assay: Antimicrobial activity against Cunninghamella bertholletiae by broth microdilution method; method in brief: as §3
[43] = Antimicrobial activity against Rhizopus microsporus by broth microdilution method; method in brief: as §4
[44] = tested on: Saksenaea vasiformis; assay: Antimicrobial activity against Saksenaea vasiformis by broth microdilution method; method in brief: as §4
[45] = tested on: Beauveria bassiana; assay: Antimicrobial activity against Beauveria bassiana by broth microdilution method; method in brief: as §3

Compound: CC[C@@H]([C@H](C)O)n1ncn(-c2ccc(N3CCN(c4ccc(OC[C@@H]5CO[C@@](Cn6cncn6)(c6ccc(F)cc6F)C5)cc4)CC3)cc2)c1=O [POSACONAZOLE]
- MIC50 [1]: 0.02 µg/mL (≈ 0.0285 µM)
- MIC90 [1]: 0.03 µg/mL (≈ 0.0428 µM)
- MIC50 [2]: 0.02 µg/mL (≈ 0.0285 µM)
- MIC90 [2]: 0.03 µg/mL (≈ 0.0428 µM)
- MIC50 [3]: 0.25 µg/mL (≈ 0.357 µM)
- MIC90 [3]: 1 µg/mL (≈ 1.43 µM)
- MIC50 [4]: 0.12 µg/mL (≈ 0.171 µM)
- MIC90 [4]: > 8 µg/mL
- MIC50 [5]: 0.03 µg/mL (≈ 0.0428 µM)
- MIC90 [5]: > 8 µg/mL
- MIC50 [6]: 0.03 µg/mL (≈ 0.0428 µM)
- MIC90 [6]: > 8 µg/mL
- MIC50 [7]: 0.03 µg/mL (≈ 0.0428 µM)
- MIC90 [7]: > 8 µg/mL
- MIC50 [8]: 0.03 µg/mL (≈ 0.0428 µM)
- MIC90 [8]: > 8 µg/mL
- MIC50 [9]: 0.03 µg/mL (≈ 0.0428 µM)
- MIC90 [9]: > 8 µg/mL
- MIC50 [10]: 0.03 µg/mL (≈ 0.0428 µM)
- MIC90 [10]: > 8 µg/mL
- MIC50 [11]: 0.25 µg/mL (≈ 0.357 µM)
- MIC90 [11]: 2 µg/mL (≈ 2.85 µM)
- MIC50 [12]: 2 µg/mL (≈ 2.85 µM)
- MIC90 [12]: > 8 µg/mL
- MIC50 [13]: 0.06 µg/mL (≈ 0.0856 µM)
- MIC90 [13]: 0.12 µg/mL (≈ 0.171 µM)
- MIC50 [14]: 0.25 µg/mL (≈ 0.357 µM)
- MIC90 [14]: > 8 µg/mL
- MIC50 [15]: 0.25 µg/mL (≈ 0.357 µM)
- MIC90 [15]: > 8 µg/mL
- MIC50 [16]: 0.25 µg/mL (≈ 0.357 µM)
- MIC90 [16]: > 8 µg/mL
- MIC50 [17]: 0.25 µg/mL (≈ 0.357 µM)
- MIC90 [17]: > 8 µg/mL
- MIC50 [18]: 0.25 µg/mL (≈ 0.357 µM)
- MIC90 [18]: > 8 µg/mL
- MIC50 [19]: 0.25 µg/mL (≈ 0.357 µM)
- MIC90 [19]: > 8 µg/mL
- MIC50 [20]: 0.06 µg/mL (≈ 0.0856 µM)
- MIC90 [20]: 0.25 µg/mL (≈ 0.357 µM)
- MIC50 [21]: 0.06 µg/mL (≈ 0.0856 µM)
- MIC90 [21]: 0.12 µg/mL (≈ 0.171 µM)
- MIC50 [22]: 0.12 µg/mL (≈ 0.171 µM)
- MIC90 [22]: 0.25 µg/mL (≈ 0.357 µM)
- MIC50 [23]: 0.06 µg/mL (≈ 0.0856 µM)
- MIC90 [23]: 0.25 µg/mL (≈ 0.357 µM)
- MIC50 [24]: 0.12 µg/mL (≈ 0.171 µM)
- MIC90 [24]: > 8 µg/mL
- MIC50 [25]: 0.12 µg/mL (≈ 0.171 µM)
- MIC90 [25]: > 8 µg/mL
- MIC50 [26]: 0.25 µg/mL (≈ 0.357 µM)
- MIC90 [26]: 4 µg/mL (≈ 5.71 µM)
- MIC50 [27]: > 8 µg/mL
- MIC90 [27]: > 8 µg/mL
- MIC50 [28]: 2 µg/mL (≈ 2.85 µM)
- MIC90 [28]: > 8 µg/mL
- MIC50 [29]: 0.03 µg/mL (≈ 0.0428 µM)
- MIC90 [29]: 0.25 µg/mL (≈ 0.357 µM)
- MIC50 [30]: 8 µg/mL (≈ 11.4 µM)
- MIC90 [30]: > 16 µg/mL
- MIC50 [31]: 4 µg/mL (≈ 5.71 µM)
- MIC90 [31]: > 8 µg/mL
- MIC50 [32]: 4 µg/mL (≈ 5.71 µM)
- MIC90 [32]: > 8 µg/mL
- MIC50 [33]: 4 µg/mL (≈ 5.71 µM)
- MIC90 [33]: > 8 µg/mL
- MIC50 [34]: 4 µg/mL (≈ 5.71 µM)
- MIC90 [34]: > 8 µg/mL
- MIC50 [35]: 1 µg/mL (≈ 1.43 µM)
- MIC90 [35]: > 8 µg/mL
- MIC50 [36]: 0.06 µg/mL (≈ 0.0856 µM)
- MIC90 [36]: > 8 µg/mL
- MIC50 [37]: 0.06 µg/mL (≈ 0.0856 µM)
- MIC90 [37]: > 8 µg/mL
- MIC50 [38]: 0.06 µg/mL (≈ 0.0856 µM)
- MIC90 [38]: > 8 µg/mL
- MIC50 [39]: 0.06 µg/mL (≈ 0.0856 µM)
- MIC90 [39]: > 8 µg/mL
- MIC50 [40]: 2 µg/mL (≈ 2.85 µM)
- MIC90 [40]: > 8 µg/mL
- MIC50 [41]: 4 µg/mL (≈ 5.71 µM)
- MIC90 [41]: > 8 µg/mL
- MIC50 [42]: 4 µg/mL (≈ 5.71 µM)
- MIC90 [42]: > 8 µg/mL
- MIC50 [43]: 4 µg/mL (≈ 5.71 µM)
- MIC90 [43]: > 8 µg/mL
- MIC50 [44]: 4 µg/mL (≈ 5.71 µM)
- MIC90 [44]: > 8 µg/mL
- MIC50 [45]: 4 µg/mL (≈ 5.71 µM)
- MIC90 [45]: > 8 µg/mL
